Experiments:
[1] = biological target: T1, Adrenergic receptor alpha-1 (Rattus norvegicus, UniProt P15823+P23944+P43140); experiment: Displacement of [3H]-Prazosin from alpha1 adrenergic receptor in rat brain cerebral cortex membranes by liquid scintillation counting analysis; type: cell membranes, Membrane
T1 sequence (P15823 whole entry): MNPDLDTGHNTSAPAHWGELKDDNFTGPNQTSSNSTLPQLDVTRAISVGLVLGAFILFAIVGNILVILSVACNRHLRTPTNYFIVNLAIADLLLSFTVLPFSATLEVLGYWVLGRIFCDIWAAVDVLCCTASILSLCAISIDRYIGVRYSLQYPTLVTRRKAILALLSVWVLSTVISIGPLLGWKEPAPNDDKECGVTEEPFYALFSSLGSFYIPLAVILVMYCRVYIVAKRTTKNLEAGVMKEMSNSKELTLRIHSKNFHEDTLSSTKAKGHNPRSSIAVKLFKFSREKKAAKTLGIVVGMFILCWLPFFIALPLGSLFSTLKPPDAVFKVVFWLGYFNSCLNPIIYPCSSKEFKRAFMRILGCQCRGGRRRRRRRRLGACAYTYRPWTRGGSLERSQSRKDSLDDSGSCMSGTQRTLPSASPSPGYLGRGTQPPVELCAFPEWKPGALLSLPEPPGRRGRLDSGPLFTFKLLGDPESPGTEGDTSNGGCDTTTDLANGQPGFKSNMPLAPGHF
T1 sequence (P23944 whole entry): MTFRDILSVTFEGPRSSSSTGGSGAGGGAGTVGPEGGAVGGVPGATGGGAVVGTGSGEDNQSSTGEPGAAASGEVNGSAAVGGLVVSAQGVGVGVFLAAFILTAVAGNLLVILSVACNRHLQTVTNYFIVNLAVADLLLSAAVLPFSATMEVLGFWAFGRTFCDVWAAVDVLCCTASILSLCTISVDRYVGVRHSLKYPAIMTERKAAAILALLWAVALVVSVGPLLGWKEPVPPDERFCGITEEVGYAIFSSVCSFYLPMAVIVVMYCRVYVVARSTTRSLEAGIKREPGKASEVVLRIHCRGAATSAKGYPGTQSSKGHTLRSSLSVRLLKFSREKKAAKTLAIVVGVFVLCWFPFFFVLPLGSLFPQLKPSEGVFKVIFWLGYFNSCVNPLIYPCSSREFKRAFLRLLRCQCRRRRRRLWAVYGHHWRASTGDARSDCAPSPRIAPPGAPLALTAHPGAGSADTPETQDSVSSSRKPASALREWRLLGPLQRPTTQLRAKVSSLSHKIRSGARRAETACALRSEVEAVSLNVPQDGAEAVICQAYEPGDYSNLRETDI
T1 sequence (P43140 whole entry): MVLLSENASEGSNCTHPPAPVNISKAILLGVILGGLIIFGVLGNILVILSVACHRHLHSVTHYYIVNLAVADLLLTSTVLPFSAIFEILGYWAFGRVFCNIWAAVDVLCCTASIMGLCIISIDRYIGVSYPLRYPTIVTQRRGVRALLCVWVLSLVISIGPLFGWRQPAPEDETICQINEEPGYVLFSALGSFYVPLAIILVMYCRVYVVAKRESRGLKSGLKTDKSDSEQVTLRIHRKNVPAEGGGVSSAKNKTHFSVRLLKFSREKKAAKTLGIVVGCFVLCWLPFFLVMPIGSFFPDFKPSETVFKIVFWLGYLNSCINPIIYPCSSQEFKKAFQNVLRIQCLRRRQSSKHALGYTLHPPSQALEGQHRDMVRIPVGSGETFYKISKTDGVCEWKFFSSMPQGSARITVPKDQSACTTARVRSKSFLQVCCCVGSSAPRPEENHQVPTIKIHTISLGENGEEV
Summary of the method: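 Rat cerebral cortex homogenized in ice-cold 50 mM Tris–HCl (pH 7.6), spun at 20,000 g for 20 min (0–4 °C), resuspended and spun again. Membranes incubated with 0.2 nM [3H]-prazosin (α1) or 2 nM [3H]-clonidine (α2) and seven to eight compound concentrations (10^-11 to 10^-4 M). Non-specific binding defined with 10 µM phentolamine (prazosin) or 10 µM clonidine (clonidine). Ended by GF/C filtration, counted by liquid scintillation. Run in duplicate; Ki from two independent experiments.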

[2] = biological target: T2, Alpha-1A adrenergic receptor (Homo sapiens, UniProt P35348); experiment: Intrinsic activity at alpha1A adrenergic receptor (unknown origin) assessed as inhibition of agonist induced effect preincubated for 30 mins followed by agonist addition measured after 5 hrs in presence of CCF4-AM by cell based beta lactamase reporter gene assay
T2 sequence (P35348 whole entry): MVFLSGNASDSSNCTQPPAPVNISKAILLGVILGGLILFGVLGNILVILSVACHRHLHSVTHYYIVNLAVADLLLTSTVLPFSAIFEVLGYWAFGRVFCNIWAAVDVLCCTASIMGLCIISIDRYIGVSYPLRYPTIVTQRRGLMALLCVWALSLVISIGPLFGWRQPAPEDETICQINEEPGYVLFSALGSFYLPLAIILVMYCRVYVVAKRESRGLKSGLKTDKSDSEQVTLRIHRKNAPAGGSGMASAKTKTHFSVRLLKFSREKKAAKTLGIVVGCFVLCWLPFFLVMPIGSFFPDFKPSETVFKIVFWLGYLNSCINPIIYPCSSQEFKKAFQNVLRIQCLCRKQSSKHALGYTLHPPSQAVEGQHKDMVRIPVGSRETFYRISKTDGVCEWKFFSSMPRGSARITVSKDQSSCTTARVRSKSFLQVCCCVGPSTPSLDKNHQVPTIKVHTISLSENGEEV
Summary of the method: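 Antagonist mode: 8 compound concentrations (10^-4–10^-11 M), then after 30 min standard agonist at EC80. Incubated 5 h at 37 °C/5% CO2, then loaded with CCF4-AM FRET substrate for 2 h at room temperature. Fluorescence read-out. Mean EC50 from three experiments.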

Ki [1] [nM]	EC50 [2] [nM]	SMILES
46	121	COc1ccccc1OCCN1CCC(CNS(=O)(=O)c2cccc(Cl)c2)CC1
81	161	COc1ccc(S(=O)(=O)NCC2CCN(CCOc3ccccc3OC)CC2)cc1OC
95	34.1	CC(C)Oc1ccccc1OCCN1CCC(CNS(=O)(=O)c2cccc3cccnc23)CC1
90	140	COc1ccccc1OCCN1CCC(CNS(=O)(=O)c2cncc3ccccc23)CC1
71	11.1	CC(C)Oc1ccccc1OCCN1CCC(CNS(=O)(=O)c2cccc(Cl)c2F)CC1
48	84.2	COc1ccccc1OCCN1CCC(CNS(=O)(=O)c2cccc(Cl)c2F)CC1
99	192	COc1ccc(S(=O)(=O)NC2CCN(CCOc3ccccc3OC)CC2)cc1OC
56	148	COc1ccccc1OCCN1CCC(CNS(=O)(=O)c2cc(Cl)ccc2F)CC1
52	99.7	COc1ccccc1OCCN1CCC(NS(=O)(=O)c2cncc3ccccc23)CC1

Reference: ChEMBL document CHEMBL3861996, “Arylsulfonamide derivatives of (aryloxy)ethyl pyrrolidines and piperidines as α1-adrenergic receptor antagonist with uro-selective activity” (Bioorg Med Chem, 2016)
